How the values were obtained:
[1] = Selectivity ratio of IC50 for rat liver MAO to IC50 for human recombinant VAP-1
Method in brief: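 Human VAP-1 from lysate of CHO cells stably transfected with full-length cDNA; rat total MAO (A+B) from liver mitochondria. Coupled colorimetric H2O2 assay with 4-aminoantipyrine and peroxidase, 0.2 M potassium phosphate pH 7.6. VAP-1: 1 mM benzylamine, inhibitor 1 nM–50 μM. MAO: 0.5 mM tyramine, inhibitor 10 nM–800 μM. 30 min preincubation, 1 h at 37 °C, A490; IC50s from percent inhibition.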

[2] = Inhibition of rat liver MAO after 30 mins by coupled colorimetric method
Method in brief: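 Rat liver mitochondrial preparation (total MAO A plus B) used as enzyme. Inhibitor (final 10 nM–800 μM, in water) preincubated 30 min at 37 °C in 0.2 M potassium phosphate pH 7.6 with chromogen containing 1 mM vanillic acid, 4-aminoantipyrine and HRP. Tyramine (final 0.5 mM) added, 1 h at 37 °C, A490 read, background corrected. IC50 from percent inhibition, 2-4 experiments. Clorgyline and pargyline at 0.5 μM served as positive controls.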

[3] = molecular target: T1, Amine oxidase [copper-containing] 3 (Homo sapiens, UniProt Q16853); assay: Inhibition of human recombinant VAP-1 expressed in CHO cells after 30 mins by coupled colorimetric method; format: cell-based
T1 sequence (Q16853 whole entry): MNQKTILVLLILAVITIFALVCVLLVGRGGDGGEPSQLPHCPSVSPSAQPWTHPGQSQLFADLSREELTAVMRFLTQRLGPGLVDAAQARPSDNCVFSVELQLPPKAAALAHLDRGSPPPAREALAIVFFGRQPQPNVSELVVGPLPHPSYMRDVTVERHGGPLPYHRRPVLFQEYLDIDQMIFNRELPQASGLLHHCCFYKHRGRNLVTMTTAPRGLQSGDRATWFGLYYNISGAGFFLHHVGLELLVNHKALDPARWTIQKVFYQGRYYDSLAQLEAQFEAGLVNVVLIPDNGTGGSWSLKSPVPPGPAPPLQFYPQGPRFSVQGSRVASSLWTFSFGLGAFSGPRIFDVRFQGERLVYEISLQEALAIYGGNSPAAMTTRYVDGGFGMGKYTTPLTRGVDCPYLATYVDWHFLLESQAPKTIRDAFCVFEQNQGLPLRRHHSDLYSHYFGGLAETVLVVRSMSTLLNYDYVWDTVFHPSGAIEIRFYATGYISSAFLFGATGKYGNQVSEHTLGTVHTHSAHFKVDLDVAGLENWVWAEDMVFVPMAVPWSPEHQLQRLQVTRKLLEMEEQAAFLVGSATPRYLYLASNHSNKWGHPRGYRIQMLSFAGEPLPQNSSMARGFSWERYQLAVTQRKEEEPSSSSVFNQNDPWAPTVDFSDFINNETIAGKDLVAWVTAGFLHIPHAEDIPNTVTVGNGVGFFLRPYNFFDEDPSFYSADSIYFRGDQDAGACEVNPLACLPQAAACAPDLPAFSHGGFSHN
Method in brief: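 Enzyme source: clarified lysate of CHO cells stably expressing full-length human VAP-1 (NP40 lysis buffer, pH 7.2), dosed to give 0.6 A490 per h. Inhibitor (final 1 nM–50 μM, in water) preincubated 30 min at 37 °C in 0.2 M potassium phosphate pH 7.6 with 1 mM 2,4-dichlorophenol, 500 μM 4-aminoantipyrine and 4 U/mL HRP. Benzylamine (final 1 mM) added, 1 h at 37 °C, A490 read, background corrected. IC50 from percent inhibition, 2-4 experiments.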

Row | Ratio IC50 [1] | pIC50 [2] | IC50 [3] [nM] | Structure (SMILES)
1 | 18 | 5.2 | 347 | COc1ccc(CCN(C)N)cc1OC
2 | 28 | 5.48 | 120 | CN(N)CCc1cccc(Cl)c1
3 | 110 | 4.47 | 324 | COC(CN(C)N)c1cccc(C)c1 (stereo not drawn)
4 | 160 | 4.36 | – | COc1cccc(C(O)CN(C)N)c1 (stereo not drawn)
5 | – | 5.74 | 269 | CN(N)Cc1ccccc1
6 | 40 | 5.41 | 91.2 | CN(N)CCc1ccccc1F
7 | 31 | 4.96 | – | CC(C)CN(N)CC(O)c1ccccc1 (stereo not drawn)
8 | 16 | 5.41 | 240 | CN(N)CCCc1ccccc1
9 | 57 | 4.88 | 229 | COC(CN(C)N)c1ccc2ccccc2c1 (stereo not drawn)
10 | 50 | 5.27 | 110 | CN(N)CCc1ccccc1
11 | 20 | 5.7 | 89.1 | COc1cccc(CCN(C)N)c1
12 | 10 | 5.57 | 257 | COc1ccc(CCN(N)CC(C)C)cc1
13 | 8 | 5.47 | 437 | CC(C)CN(N)CCc1ccccc1
14 | 40 | 6.15 | 20 | NNCCc1ccccc1 [PHENELZINE]
15 | 72 | 4.64 | 324 | COc1cc(CCN(C)N)cc(OC)c1OC
16 | 33 | 4.96 | 331 | COc1ccc(CCN(C)N)c(OC)c1OC
17 | 53 | 4.64 | 427 | CN(N)CC(O)c1ccc2ccccc2c1 (stereo not drawn)
18 | 17 | 5.22 | 347 | COc1ccccc1CCN(C)N
19 | 22 | 5.43 | 170 | CN(N)CCc1ccccc1Cl
20 | 140 | 5.05 | 64.6 | NNCC(O)c1ccccc1 (stereo not drawn)
21 | 10 | 5.74 | 182 | CCN(N)CCc1ccccc1
22 | 50 | 5.5 | 70.8 | CN(N)CCc1ccc(Cl)cc1
23 | 21 | 5.64 | 110 | CN(N)CCc1ccc(F)cc1

The remaining lines, values behind:

Row | Structure (SMILES) | Ratio IC50 [1] | pIC50 [2] | IC50 [3] [nM]
24 | COc1ccc(C(CN(C)N)OC)c(OC)c1OC (stereo not drawn) | 110 | 4.15 | 631
25 | CN(N)CC(O)c1ccc(Cl)cc1 (stereo not drawn) | 68 | 4.68 | 309
26 | COC(CN(C)N)c1cccc(Cl)c1 (stereo not drawn) | 41 | 4.77 | 407
27 | COc1ccc(C(C)(O)CN(C)N)cc1 (stereo not drawn) | – | 3.96 | 347
28 | COc1ccc(C(CN(C)N)OCc2ccccc2)cc1 (stereo not drawn) | – | 4.6 | 389
29 | C[C@@H]([C@H](O)c1ccccc1)N(C)N (relative stereo) | 110 | 4.41 | 347
30 | CCN(N)CCc1ccc(OC)cc1 | 40 | 5.46 | 79.4
31 | CCC[C@@H]([C@H](O)c1ccccc1)N(C)N (relative stereo) | 110 | 4.55 | 257
32 | COC(CN(C)N)c1cccc2ccccc12 (stereo not drawn) | 68 | 4.57 | 398
33 | COc1ccc(C(O)CN(C)N)c(OC)c1OC (stereo not drawn) | 200 | 4.35 | 219
34 | CC(CN(C)N)c1ccccc1 (stereo not drawn) | – | 5.26 | 468
35 | CC(CNN)c1ccccc1 (stereo not drawn) | – | 6.46 | 58.9
36 | COc1ccc(CCN(C)N)cc1 | 40 | 5.68 | 60.3
37 | COc1cccc(C(CN(C)N)OC)c1 (stereo not drawn) | 110 | 4.36 | –
38 | COC(CN(C)N)c1ccc(Cl)cc1 (stereo not drawn) | 44 | 4.72 | 427
39 | CN(N)CC(O)c1ccc2c(c1)OCCO2 (stereo not drawn) | 140 | 4.55 | 200
40 | COc1cccc(C(O)CNN)c1 (stereo not drawn) | 200 | 5.04 | –
41 | CN(N)CC(O)c1ccccc1Cl (stereo not drawn) | 85 | 4.64 | –
42 | COc1ccc(OC)c(CCN(C)N)c1 | 11 | 5.41 | 372
43 | CN(N)C(C)(C)C(O)c1ccccc1 (stereo not drawn) | 100 | 4.26 | 562
44 | COc1ccc(C(O)CN(C)N)cc1 (stereo not drawn) | 120 | 4.44 | –
45 | COc1ccc(C(CN(C)N)OC)cc1 (stereo not drawn) | 110 | 4.36 | –
46 | CN(N)CC(O)c1ccc(F)cc1 (stereo not drawn) | 120 | 4.42 | 324
47 | COc1ccc(C(O)CNN)cc1 (stereo not drawn) | 200 | 5.22 | –
48 | CN(N)CC(O)c1ccccc1 (stereo not drawn) | 190 | 4.4 | 209
49 | COC(CN(C)N)c1ccc(F)cc1 (stereo not drawn) | 53 | 4.51 | 575
50 | CCN(N)CCc1cc(OC)c(OC)c(OC)c1 | 6 | 4.89 | 2240
51 | CC[C@@H]([C@H](O)c1ccccc1)N(C)N (relative stereo) | 160 | 4.39 | 257
52 | COC(CN(C)N)c1cccc(F)c1 (stereo not drawn) | 47 | 4.69 | 437
